Data from the EternaBench riboswitch data.

System: MS2 coat protein
Assay: apparent Kd, MS2 coat protein; higher = weaker binding; RNA-MaP array; FMN 200 µM where present
How it was run: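 Green signal was scaled to red-channel RNA signal and control-cluster median Fmax, and the apparent Kd was taken as the median of filtered per-cluster binding-curve fits. The binding series used SNAP-549-labelled MS2 coat protein from 0.7 or 1.5 nM, doubling to 3 µM, on designs transcribed by stalled E. coli RNA polymerase on Illumina sequencing-chip clusters. Each series ran without and then with constant ligand in 100 mM Tris-HCl pH 7.5, 80 mM KCl, 4 mM MgCl2, BSA, DTT, yeast tRNA and Tween-20.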

[1] = designed as: ON switch for flavin mononucleotide, no ligand
[2] = ligand present: flavin mononucleotide, designed as: ON switch for flavin mononucleotide
[3] = designed as: OFF switch for flavin mononucleotide, no ligand
[4] = ligand present: flavin mononucleotide, designed as: OFF switch for flavin mononucleotide

Row | Sequence | apparent Kd [1] | apparent Kd [2] | apparent Kd [3] | apparent Kd [4]
1 | AACCUAUUACAGAAGGCCAGCUACAUGAGGAUCACCCAUGUCGAGUCAUGGAGGAUAUGUAGUAAUCUGCACGCGUGCGGGCAC | 49.8 nM | 6.65 nM | – | –
2 | CCAGCAACAUGAGGAUCACCCAUGUAGGAUAUCGCUAUUGUAAUCAUGAAACAUGAUUACAAUAGCGAGAAGGACAUAUGCUUU | – | – | 11 nM | 12 nM
3 | AGCAACAUGAGGAUCACCCAUGUUGGUUCGAAAACGGACUCACAGGAUAUGCAACGUGAUCGUUUGCAGAAGGGUGCGUCCUCA | 18.4 nM | 28.4 nM | – | –
4 | CUAAUGAGUGCGAGCUGACACAUGAGGAUCACCCAUGUAACACAGGAUAUCUGUCAAGGCGUGAAAGAGAAGGGUGGUCGGAAA | 142 nM | 263 nM | – | –
5 | AACACGAGAGGUGUUAUCUAACCACAUGAGGAUCACCCAUGUAAGGAUAUCGCGGCUAUCGGCAUCGAGAAGGUACAGGGUGCA | – | – | 44.1 nM | 93.6 nM
6 | ACGUAUAGAGGAUAUAGUGAAUAUUACAUGAGGAUCACCCAUGUUCUUCAAAGUAUAUUUCUAGAAGGCUAAUGAA | – | – | 35 nM | 92.7 nM
7 | AGAAACAGAGGAUAUCGCGGACAGCACAUGAGGAUCACCCAUGUGAUGCUCCGCGGGCCGCGAGAAGGCUGAAAUG | – | – | 15.1 nM | 36.8 nM
8 | GGUGCAUAUGAGAAGGCGGUCAUGAAACAUGAUCGAGGAUAUCAUGUAAACAUGAGGAUCACCCAUGUAUGGGAAUAAUGCACC | 238 nM | 16 nM | – | –
9 | GCUGCAUAGGCAGGAUAUGCAAAAGCAGAUGCAAAGCAUCUGCAAUAAACAUGAGGAUCACCCAUGUAGAAGGGCCUGUGCAGU | – | – | 20.8 nM | 19.4 nM
10 | GUCAUGUCAGGAUAUGCUUAUGAUGAGUGCUCAGACAUGAUGCAGAAGGGACAUGAGGAUCACCCAUGUACUGA | – | – | 22.4 nM | 26.8 nM
11 | UUUUUGUCAGGAUAUCCACCCACCACCUUCGGGUGGUGGGUGGAGAAGGGACAUGAGGAUCACCCAUGUAGUUU | – | – | 74.6 nM | 221 nM
12 | UAGGAGUCAGGAUAUGCGAGAGAUGGAAGUAAGGGAUGAGAGCAGAAGGGACAUGAGGAUCACCCAUGUAAGGA | – | – | 39.7 nM | 37.8 nM
13 | GUGCGUGGCUAGGAUAUUGUGGAGUUUAGUCAGCGAGAAGGGACUACAUGAGGAUCACCCAUGUGUAGUUGCUC | – | – | 212 nM | 198 nM
14 | GUUGAGCGUGCUACGCAAAAUAACGCAGAAGGCCAACAUGAGGAUCACCCAUGUAAACGAAAGAUGGAGGAUAUGCGGUUUGGC | 50.4 nM | 6.81 nM | – | –
15 | AAUGCCAAUGAAGGAUAUACAAACAUGAGGAUCACCCAUGUGUCUUUCGUGUAACUGGAAUUCGGGUAGAAGGUCAUUGACAUA | – | – | 34.5 nM | 26.9 nM
16 | GGACGUAAAGAGAAGGGCUACUGGUUGAAACCUGCGGCCUCUGGAACAUGAGGAUCACCCAUGUAGCAGGAUAUCUUUGCAUCA | – | – | 180 nM | 14.7 nM
17 | UUUUUACGAGGAUAUCGAUUGUGGUACAUGAGGAUCACCCAUGUAUGUGAUAUUGUAUUUCGAGAAGGCGUUCAGU | – | – | 19.3 nM | 17.8 nM
18 | UGUUGUAUUACAGGAUAUCUAUGAUUUUUAUCUAGAGAAGGGUAUUCACAUGAGGAUCACCCAUGUAUAUACGAGGAAGUUGUG | 31.2 nM | 30.6 nM | – | –
19 | CUGCCUUAUGUAGGAUAUGCAUAGCAUUGCUAUGCAGAAGGACAUGAGGAUCACCCAUGUAUGUAAUCAAUACAUAUCUGGCAG | – | – | 20.4 nM | 119 nM
20 | GGAUAGGACAGAGGAUAUACGUGCUAGAGAUACUAGCAAAAUUUCCUCACAUGAGGAUCACCCAUGUAGAAGGCUGUCCUCUCG | – | – | 18 nM | 409 nM
21 | AGUCGGAGCAGAGGAUAUUACAUGAGGAUCACCCAUGUAUAAAAUGGAAGCUGGAAACAGCAAUGUAAGAAGGCUGCUCCGACA | – | – | 64 nM | 296 nM
22 | CGAUCCCUGUAGAAGGGAGCACCGCAAAACGUGAACCGGUCGCACCGGUGCUUAGGAUAUACAUGAGGAUCACCCAUGUAAAGG | – | – | 15.3 nM | 20.2 nM
23 | GCGCUGCAGCGGUGCACGAGACAUGAGGAUCACCCAUGUGACAGAAGGGACUUGUUAAAGGUAGGUCAGGAUAUGUCUUAAAAG | 190 nM | 59.8 nM | – | –
24 | AUCCUGCGAGGAUAUACAUAAUUUUUUUCAUUUUGUUUCGAACAUGAGGAUCACCCAUGUAGAAGGUGCUACAC | – | – | 32.1 nM | 29 nM

Row | Sequence | apparent Kd [1] | apparent Kd [2] | apparent Kd [3] | apparent Kd [4]
25 | ACGUGUCGUGUAGGAUAUGACACAGGAAACUGGUCAGAAGGACAUGAGGAUCACCCAUGUAAAAUGUUCAAGAAUAACGUAUGC | – | – | 43.3 nM | 108 nM
26 | CCGCAAAUGGAGGAUAUCGUAUCGGAUACGAUACGAGAAGGCUAAACAUGAGGAUCACCCAUGUGUCCUAGCGG | – | – | 14 nM | 15.5 nM
27 | GAUUCGCGUGAGAAGGACAUGAGGAUCACCCAUGUAGGAUAUCACGGUCCUUAGAGGAUUUCAAACCGUACUGGGUCAUAGUGU | 15.2 nM | 6.7 nM | – | –
28 | GAUAGGACAGAGAAGGACGUGGCUAGAGAUACUAGCAUAAAGGUCCAAACAUGAGGAUCACCCAUGUAGGAUAUCUGUCCUAUC | – | – | 6.59 nM | 8.89 nM
29 | GAUUGACAUGAGGAUCACCCAUGUGAGGAUAUCGGCCGGAUCUUGUUAGCUUCCAUCGCGAGAAGGCACAUAGG | – | – | 66.1 nM | 73.5 nM
30 | GGUGCGUUUGUGAGGAUAUGCUGGUCCUUGGUUCGGCAGAAGGCACAUGAGGAUCACCCAUGUGGUGUCGCUCC | – | – | 41.7 nM | 139 nM
31 | GUUGCUUUCCGAGGAUAUUCCGGGCGUGGCUAUACAUGAGGAUCACCCAUGUGGCGGCCGCCUAGGGAGAAGGCGGGCUGCUUC | 15.9 nM | 15.7 nM | – | –
32 | CAUAACUUUGAUCUCUCCUACAUGAGGAUCACCCAUGUUGAGAGAAGGAGGCGGCAGAGUGCUGCCUAGGAUAUCUGAAGGGUC | – | – | 6.19 nM | 7.28 nM
33 | UGUGUGUGGGCAGGAUAUGCAUGAAUAUGUAUGAUGUAGUGUGAUGUAACAUGAGGAUCACCCAUGUAGAAGGGCCGGUGUAUG | – | – | 94.5 nM | 122 nM
34 | GUAUUUGGUUAGGAUAUUGACUCGAGAUCGAGAUAAGAAGGAGCCACAUGAGGAUCACCCAUGUCUAUCCAAGA | – | – | 27 nM | 29.6 nM
35 | GCGCAAGCAUGAGGAUAUGUAUUAAAUAAUAAUACAGAAGGCAUGUCAAAUGACAUGAGGAUCACCCAUGUUGGCAAAAUGCGC | 45.8 nM | 10.5 nM | – | –
36 | GUGACGAUGUAAGGAUAUGCUGAGGAAUACUCAGCAGAAGGUACAUGAGGAUCACCCAUGUAACGUCACAAUAAUAAUAAUAAU | – | – | 13.3 nM | 24.1 nM
37 | UCAUACAUGACAUGACAUGAGGAUCACCCAUGUCCAUGUUACAAGGAUAUGUACAUGAAACAUGUACAGAAGGUGUAUUGGACU | – | – | 15.4 nM | 29.4 nM
38 | GGUACUCAAAGAGUACUGAGUCGAACAUGAGGAUCACCCAUGUAGGAUAUGCGAGUUUUGAAUUUGCAGAAGGACAUUUGCAGC | – | – | 9.34 nM | 10.8 nM
39 | UGGUACUAGGAAGGAUAUGGGAAGAUACAUGAGGAUCACCCAUGUUUAAGAAUGCCGAGAGGCAACUAGAAGGCCCUAGUACCU | 596 nM | 135 nM | – | –
40 | UCGAGUCAUGAGAAGGGCUGAUGUUACAUGAGGAUCACCCAUGUCAUGGGCAGGAUAUCAUUGACACGGCUGUACCUUUCUUAC | 149 nM | 29.4 nM | – | –
41 | GUUAAGGUAGGAUAUACGAGAAUAUAGGGUAGAUAUAUAACACAUGAGGAUCACCCAUGUAGAAGGACCAAUUG | – | – | 33.8 nM | 95.6 nM
42 | GGCUUAAACACAGGAUAUGGCCUUAGAGUGAGGCCAGAAGGGUGAAGUUCUCAUACAUGAGGAUCACCCAUGUCAAGGAGGCUA | 857 nM | 201 nM | – | –
43 | CGCAAUAUACAGAAGGAGUUAUUUAGAGGUUUACUAGGAUAUGUUCACAUGAGGAUCACCCAUGUCAUAUGGUUUUUUAUUGCG | – | – | 10.1 nM | 8.96 nM
44 | GGAGCUCAUCAAUACAUGAGGAUCACCCAUGUCGAAUGAUAUGAGGAUAUGCAUCGGAAAACGAUGUAGAAGGCAUAGAGCUCC | 15.3 nM | 6.63 nM | – | –
45 | GGGUGAGCUCAAGGAUAUCCAAAUCGGUUACAUGAGGAUCACCCAUGUCCGGGCGAAUAAAGGCCGGAGAAGGUGAGGGCCCUC | 67.5 nM | 180 nM | – | –
46 | GAAUUCGCAUGAGGAUAUGCUCCCGUUUCGGGAGCAGAAGGCAUGUCAUAAGACAUGAGGAUCACCCAUGUAGUUAAGAUUGAA | 196 nM | 11.3 nM | – | –
47 | AAAUAAACUAGCAUAAUAACCUCACAUGAGGAUCACCCAUGUCAGGAUAUCUGUCCUAAAAGGACAGAGAAGGGACGUGCUAGG | – | – | 5.68 nM | 6.95 nM
48 | ACAUGAGGAUCACCCAUGUGAACAUAGGAUAUUGGUGAUCAGGCGUGUUAUACAGGAUAGGUCUGCGAGAAGGGUGUACGUUGC | 367 nM | 71.7 nM | – | –
